This note sets out measurements from ChEMBL document CHEMBL1122631, “2,3,4,4a,5,9b-Hexahydro-1H-indeno[1,2-b]pyridines: potential antidepressants” (J Med Chem, 1984).

Data set [1] deals with Mus musculus. The data set can be described thus: Enhancement of spontaneous motor activity (SMA) in mice after oral administration of 1 mg/kg of the compound. Accumulated motility counts during second hour of observation, was reported. The data set is classed as functional.
Data set [2] is filed under the species Mus musculus. The data set can be described thus: Percent enhancement of spontaneous motor activity (SMA) was observed. Accumulated motility counts during second hour of observation, was reported. The data set is classed as functional.
The test system of data set [3] is Mus musculus. The data set can be described thus: Enhancement of spontaneous motor activity (SMA) in mice after oral administration of 1 mg/kg of the compound. Accumulated motility counts during first hour of observation, was reported. The data set is classed as functional.
For data set [4], the species on record is Mus musculus. The data set is described as follows: Percent enhancement of spontaneous motor activity (SMA) was observed. Accumulated motility counts during first hour of observation, was reported. Type of data set: functional.
The species named for data set [5] is Mus musculus. The data set can be described thus: Percent enhancement of spontaneous motor activity (SMA) was observed. Accumulated motility counts during one hour of observation, was reported. Type of data set: functional.
Data set [6] is described as follows: Acute toxicity in mice, after intraperitoneal administration. To be noted: mouse, in vivo, ip. Type of data set: organism-based. The method, boiled down:
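Mice, groups of 10, given compound suspended in 1% methylcellulose ip at 10 mL/kg, then housed with food and water ad libitum. Observed hourly up to 6 h; deaths recorded at 24 and 48 h.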

For data set [7], the species on record is Rattus norvegicus. The data set is described as follows: Compound was tested for inhibition of uptake of [14C]5-HT (5-HT) into rat whole brain, in vitro. Type of data set: functional. The essentials: (§1)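 Rat brain synaptosomes (Whittaker method) incubated with labelled monoamine (1 × 10^-7 mol final) at 37 °C with or without drug. [14C]NE and [14C]5-HT uptake in Krebs-Henseleit bicarbonate pH 7.4 with 11 mmol glucose; [3H]DA uptake in phosphate buffer, corpus striatum synaptosomes. Time: 5 min whole brain, 10 min hypothalamus. Nonspecific binding at 0 °C; membrane filtration, scintillation counting; IC50 from 3–4 concentrations, at least triplicate.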

Data set [8] is filed under the species Rattus norvegicus. The data set is described as follows: Compound was tested for inhibition of uptake of [14C]norepinephrine (NE) into rat brain hypothalamus, in vitro. Type of data set: functional. The method, boiled down:
as §1

The species entered for data set [9] is Rattus norvegicus. The data set can be described thus: Compound was tested for inhibition of uptake of [3H]dopamine (DA) into rat corpus striatum, in vitro. Type of data set: functional. The method, boiled down: as §1
Data set [10] is described as follows: Therapeutic index (TI), ratio of LD50 and ED50 (TBZ) in mice after i.p. administration. To be noted: mouse, in vivo, ip.
The test system of data set [11] is Mus musculus. The data set is described as follows: Enhancement of spontaneous motor activity (SMA) in mice after oral administration of 0.3 mg/kg of the compound. Accumulated motility counts during second hour of observation, was reported. The data set is classed as functional.
In data set [12] the test system is Mus musculus. The data set can be described thus: Prevention of tetrabenazine induced ptosis in mice following i.p. administration. The data set is classed as functional. To be noted: ip. The essentials:
(§2)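 Mice given compound ip in 1% methylcellulose (10 mL/kg), 30 min before tetrabenazine 40 mg/kg base ip; solvent+TBZ control per test. Ptosis scored 30 min after TBZ (+1 min) as 100/50/0% (closed/half/open), not normalized.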

Data set [13] relates to Mus musculus. The data set can be described thus: Prevention of tetrabenazine (TBZ) induced ptosis in mice after intraperitoneal administration; b denotes 'No activity detected up to a dose of one-fifth of the LD ip in mice. The data set is classed as functional, organism-based. The essentials:
as §2

For data set [14], the system named is Mus musculus. The data set is described as follows: Prevention of tetrabenazine (TBZ)-induced ptosis in mice after intraperitoneal administration. The data set is classed as functional, organism-based. The essentials:
as §2

Data set [15] in a line: Compound was tested for acute toxicity in mice, after intravenous administration of the compound. The data set is classed as organism-based. To be noted: mouse, in vivo.

Where only a bound is given, the exact number is not on record here.

Broadly, the LD50 is the dose at which mortality reaches 50%. Low readings indicate a more toxic substance, high ones a less toxic substance. In general, IC50 refers to the concentration at which inhibition is half-maximal. A lower IC50 goes with greater potency in that assay. For orientation: ED50 means the midpoint of the dose-response relation. `Nc1ccc([C@@H]2c3ccccc3[C@H]3NCCC[C@@H]23)cc1`: the Basis motility in the data set on Mus musculus [1] is given as 12001; in the data set listed under Mus musculus [2], -7; in the data set with Mus musculus [11], 5501. Also, the Exploration motility is recorded as 7924 in the data set with Mus musculus [3], -4 in the data set filed under Mus musculus [4] and 116 in the data set filed under Mus musculus [5]. In data set [6], this molecule returned an LD50 of 50 mg/kg. For the same molecule, the IC50 in the data set listed under Rattus norvegicus [7] is over 100000 nM; in the data set listed under Rattus norvegicus [8], 7.4 nM; in the data set filed under Rattus norvegicus [9], 44 nM. Besides, the selectivity ratio in data set [10] is 500. The same molecule returned an ED50 in the data set on Mus musculus [12] of 0.1 mg/kg.

With `COc1ccc2c(c1)[C@H](c1ccc(C(C)C)cc1)[C@@H]1CCCN[C@H]21`, the ED50 entry with Mus musculus [13] was “No activity detected up to a dose of 1/5 LD50 ip in mice”. Besides, the LD50 in data set [6] was found to be 37 mg/kg.

On to `COc1cc2c(cc1OC)[C@H]1NCCC[C@H]1[C@H]2c1cccnc1`, for which the ED50 entry in the data set with Mus musculus [14] is “No activity detected up to a dose of 1/5 LD50 ip in mice”. The molecule further showed an LD50 in data set [15] of 30 mg/kg.
